Screens deposited in PubChem BioAssay by several laboratories.
MEKK2wt PB1 HTS = raises or lowers MEK5 binding to wildtype human MEKK2 PB1 domain; Q9Y2U5; bead flow cytometry, Alexa488-MEK5 binding to MEKK2 WT; actives lie on both sides; binding response (% of control), % at 10 µM; 290,000 compounds, 1.1% hits; AID 1531; in the data active = binding response below about 67% or above about 130%
Apaf-1 inh = human Apaf-1 inhibition | O14727 | reconstituted apoptosome caspase-3 activity, DEVD-Rh110 fluorescence | inhibition, % at 20 µM | 330,000 compounds, 0.71% hits | AID 489030; active = inhibition of at least 40% at 20 µM;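 also: plate controls were DMSO wells for no effect and DEVD-CHO caspase inhibitor wells for full effect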
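detection = Rh110 fluorescence intensity | test system = biochemical Apaf-1 apoptosome reconstitution | also added = cytochrome c and DEVD-Rh110 substrate | schedule = 30 min plus 50 min, RT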
MEKK3 PB1 HTS = modulators (inhibitors or enhancers) of MEK5 binding to human MEKK3 PB1 domain | Q99759 | bead-based flow cytometry, Alexa488-MEK5 binding to MEKK3; actives lie on both sides; 0 = blocked by unlabeled MEK5, 100 = vehicle | binding response (% of control), % at 10 µM | 290,000 compounds, 1.4% hits | AID 1529;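 active = binding response more than 3 SD above or below the average of its plate-row segment, actives on both sides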;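 also: Alexa488 bead fluorescence after subtracting the streptavidin-only scavenger bead signal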
Target sequence (Q99759 whole entry, looked up, the tested form may be a part): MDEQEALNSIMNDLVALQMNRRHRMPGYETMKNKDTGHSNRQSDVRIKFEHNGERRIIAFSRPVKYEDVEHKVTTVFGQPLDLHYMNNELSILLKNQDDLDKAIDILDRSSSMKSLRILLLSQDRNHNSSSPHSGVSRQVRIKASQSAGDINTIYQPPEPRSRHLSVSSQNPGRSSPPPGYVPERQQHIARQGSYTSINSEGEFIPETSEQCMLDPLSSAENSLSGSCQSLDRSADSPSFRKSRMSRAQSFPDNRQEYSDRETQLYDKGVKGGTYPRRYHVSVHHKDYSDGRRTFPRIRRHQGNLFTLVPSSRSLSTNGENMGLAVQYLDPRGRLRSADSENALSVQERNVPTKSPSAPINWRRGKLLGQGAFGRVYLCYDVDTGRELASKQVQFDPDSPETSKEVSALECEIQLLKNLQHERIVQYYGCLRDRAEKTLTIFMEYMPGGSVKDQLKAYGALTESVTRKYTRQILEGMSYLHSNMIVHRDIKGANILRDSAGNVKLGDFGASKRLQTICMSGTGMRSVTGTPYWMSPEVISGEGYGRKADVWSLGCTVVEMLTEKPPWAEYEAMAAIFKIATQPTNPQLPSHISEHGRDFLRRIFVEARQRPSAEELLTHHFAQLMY
UBC13 polyUb = human UBC13 polyubiquitination inhibition. P61088. UBC13 polyubiquitin chain formation, TR-FRET. inhibition, % at 20 µM. 330,000 compounds, 0.47% hits. AID 485273; in the data active = inhibition above about 45%, passing the limit was not always enough
MEKK2mut PB1 HTS = signal of MEK5 binding to mutant human MEKK2 PB1 domain | bead flow cytometry, Alexa488-MEK5 binding to MEKK2 mutant | percent response, % at 10 µM | 290,000 compounds, 0.35% hits; in the data active = percent response above about 24%, passing the limit was not always enough
UCH37 DUB inh = inhibitors of human deubiquitinating enzyme UCH37; purified proteasome/UCH37, Ub-AMC cleavage fluorescence; Q9Y5K5; 330,000 compounds, 0.33% hits; inhibition, % (test concentration not listed); AID 588478;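 active = mean inhibition over replicate wells above about 20%, limit read from the data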;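 also: 0% = compound-free wells with enzyme and 100% = wells lacking proteasome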
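System: Proteasome-associated human UCH37 deubiquitinase; Input: 0.15 nM proteasome in added enzyme buffer; Also added: Ub-AMC substrate from 1 µM stock; Incubation: 30 min compound-proteasome preincubation then 25 min substrate reaction, room temperature; Detection: fluorescence, ex 355 nm, em 460 nm; Read-out: % inhibition of Ub-AMC cleavage fluorescence; Benchmarks: no-proteasome and no-compound wells.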
* marks the source's active call; other numbers are inactive results; i = inactive; . = no result given; [ ] = another dose, or the depositor's remark. Most compounds without a hit are left out; they make up all but 3% or so of the library.

SMILES	MEKK2wt PB1 HTS	Apaf-1 inh	MEKK3 PB1 HTS	UBC13 polyUb	MEKK2mut PB1 HTS	UCH37 DUB inh
O=C(CCNC(=O)c1ccccc1Cl)Nc1ccc(Br)c(C(F)(F)F)c1	103	1	101	35	-2	24*
CCCCC1=CC2=C(c3ccco3)C(=O)C(C)(OC(=O)c3ccc(OC)cc3)C(=O)C2=CN1C1CCCC1 (centres undefined)	92	23	96	17	-1	-1
CN1CCN(c2ccc(NC(=S)NC(=O)c3cccc4c(Cl)cccc34)cc2)CC1	170*	26	101	26	28*	3
CCc1ccc(-c2cc(C)no2)cc1S(=O)(=O)N1CCN(c2ccc(C(C)=O)cc2)CC1	98	28	98	-4	0	-6
COC(=O)c1cccc(NC(=O)COc2cccc([N+](=O)[O-])c2)c1	94	-7	96	3	-5	33*
O=C(O)/C=C/C(=O)NCc1ccccn1	83	0	95	-7	-14	-5
CCCCNC(=S)NNC(=O)c1csc2c1CCC(C)C2 (centres undefined)	96	-1	103	-5	4	2
Cc1ccc(C(=O)O)cc1-c1ccc(/C=C2/NC(=O)N(c3ccccc3)C2=O)o1	100	20	96	-8	-1	.
Cc1ccc2c(c1)c1c(n2CC(O)CN2CCOCC2)CCCC1 (centres undefined)	19*	-2	102	-10	20	.
CCCN1CCc2c(sc(NC(=O)c3ccc(S(=O)(=O)N4CCN(C(=O)OCC)CC4)cc3)c2C(N)=O)C1	4.0*	14	102	-15	4	1
O=C(Nc1ccccn1)c1cccc(S(=O)(=O)N2CCCC2)c1	97	-2	82*[inhibitor]	9	-4	1
COc1ccc(CNc2nc3c(c(=O)[nH]c(=O)n3C)n2CCCc2ccccc2)cc1	100	1	98	-8	4	6
CCn1c(CNc2cccc(C(F)(F)F)c2)n[nH]c1=S	95	-16	96	5	-8	32*
Cc1ccc(S(=O)(=O)N2CCN(c3ccc([N+](=O)[O-])c4cccnc34)CC2)cc1	95	47*	100	-38	4	4
CCc1nnc(NC(=O)CN2CCN(CC)CC2)s1	108	-9	104	3	13	6
Cc1cc(C(F)(F)F)c(C#N)c(SCC(=O)Nc2nc3ccccc3s2)n1	57*	4	117	4	45	-2
Cc1ccc(S(=O)(=O)c2nnn3c2nc(NC2CCN(Cc4ccccc4)CC2)c2ccccc23)cc1C	176*	22	111	18	30*	-146
CCCCOc1ccc(C)cc1CN(CCO)CCO	94	-9	93	0	-2	2
O=C(Nc1cccc(Cl)c1)N(CCN1CCOCC1)Cc1cccc(Cl)c1	105	4	100	4	3	2
Cc1ccc(C2=N/C(=C/N3CCOCC3)C(=O)O2)cc1	91	15	85	-17	-5	20*
COc1ccccc1NC(=S)NCCc1c[nH]c2ccccc12	90	2	92	6	-5	4
COc1ccccc1C(=O)Nc1ccc2c(c1)nc1n2CCN(C2CCCCC2)C1	-12*	23	92	0	12	-8
OC(c1cc(-c2ccc(Cl)cc2)nc2ccccc12)C1CCCCN1 (centres undefined)	155*	.	115	.	59*	.
C#CCOCCOCCOCCNc1nc(N2CCN(C(=O)[C@H]([C@@H](C)CC)n3cc(CCCCN)nn3)CC2)nc(N2CCN(C(=O)[C@H](CCCCN)n3cc(CCC(=O)O)nn3)CC2)n1	.	3	.	-5	.	-4
O=C(O)COc1ccc(/C=N/NC(=O)c2ccc(-c3csc(Nc4ccc(Cl)cc4)n3)cc2)cc1	73	.	60*[inhibitor]	.	-7	.
CCC1CCCCN1CCCNC(=O)c1cc2c(=O)oc3ccc(C)cc3c2s1 (centres undefined)	153*	18	102	24	14	-26
O=C(O)c1ccc(CSc2nc3ccc(N4C(=O)C5C6C=CC(C6)C5C4=O)cc3s2)cc1 (centres undefined)	99	10	101	-7	-1	1
C/C(=N/NC(=O)c1cccs1)c1c(C)[nH]n(-c2nc3ccccc3s2)c1=O	100	-5	139*	-4	-1	.
